Here are results for 18 compounds from ChEMBL document CHEMBL1145760, “Design, synthesis and biological evaluation of benzimidazole/benzothiazole and benzoxazole derivatives as cyclooxygenase inhibitors” (Bioorg Med Chem Lett, 2003).

Test [1] addresses T1, Prostaglandin G/H synthase 2 (Homo sapiens, UniProt P35354).
T1 sequence (P35354 whole entry): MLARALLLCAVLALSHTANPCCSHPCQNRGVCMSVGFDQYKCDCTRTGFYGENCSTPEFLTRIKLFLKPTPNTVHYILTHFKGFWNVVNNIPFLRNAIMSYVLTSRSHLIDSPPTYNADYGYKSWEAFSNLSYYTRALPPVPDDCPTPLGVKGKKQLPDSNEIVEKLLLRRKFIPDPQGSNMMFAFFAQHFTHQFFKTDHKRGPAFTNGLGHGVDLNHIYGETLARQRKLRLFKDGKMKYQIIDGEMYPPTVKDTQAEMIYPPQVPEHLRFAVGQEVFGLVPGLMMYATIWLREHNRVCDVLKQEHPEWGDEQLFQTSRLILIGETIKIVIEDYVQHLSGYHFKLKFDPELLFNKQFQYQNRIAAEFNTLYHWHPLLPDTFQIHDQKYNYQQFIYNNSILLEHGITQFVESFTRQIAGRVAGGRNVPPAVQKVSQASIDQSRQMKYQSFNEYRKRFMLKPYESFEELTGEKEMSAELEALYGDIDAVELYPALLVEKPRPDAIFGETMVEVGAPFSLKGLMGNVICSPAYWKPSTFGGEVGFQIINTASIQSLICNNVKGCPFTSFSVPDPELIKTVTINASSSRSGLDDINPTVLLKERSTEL
Description: Inhibitory activity against Prostaglandin G/H synthase 2 in human whole blood assay as LPS induced PGE-2 generation. The class given is tissue-based.

In test [2] the target is T2, Prostaglandin G/H synthase 1 (Homo sapiens, UniProt P23219). Description: Inhibitory activity against Prostaglandin G/H synthase 1 in human whole blood assay as TXB2 generation. Type of test: tissue-based. In short, it runs like this: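 COX-1 activity measured in human whole blood by TXB2 generation. IC50 values were estimated by nonlinear regression of dose–response curves and are the average of three determinations.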
T2 sequence (P23219 whole entry): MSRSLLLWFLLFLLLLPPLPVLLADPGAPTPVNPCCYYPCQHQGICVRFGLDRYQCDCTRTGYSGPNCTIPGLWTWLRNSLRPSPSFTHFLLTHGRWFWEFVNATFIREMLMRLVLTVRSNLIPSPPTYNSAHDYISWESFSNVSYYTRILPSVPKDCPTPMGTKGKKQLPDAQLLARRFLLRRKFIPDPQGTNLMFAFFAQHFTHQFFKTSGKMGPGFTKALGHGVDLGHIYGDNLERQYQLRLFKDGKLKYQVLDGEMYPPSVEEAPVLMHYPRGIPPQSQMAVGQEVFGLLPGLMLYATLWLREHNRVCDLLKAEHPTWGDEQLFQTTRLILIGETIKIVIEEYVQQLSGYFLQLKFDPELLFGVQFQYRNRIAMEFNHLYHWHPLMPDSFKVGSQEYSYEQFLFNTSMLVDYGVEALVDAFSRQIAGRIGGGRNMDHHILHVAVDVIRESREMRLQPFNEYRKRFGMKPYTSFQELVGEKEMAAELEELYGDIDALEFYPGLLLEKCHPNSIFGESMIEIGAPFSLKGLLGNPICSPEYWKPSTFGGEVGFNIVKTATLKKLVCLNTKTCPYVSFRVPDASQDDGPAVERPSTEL

The target of test [3] is T2, Prostaglandin G/H synthase 1. The test can be described thus: Ratio for inhibition of COX-1 to that of COX-2.

What is called IC50 is the concentration that inhibits the measured activity by half. Low values mean greater potency in that assay, high ones weaker potency in that assay.

For the compound `CCCCCCCCCCCCCCCc1cccc(OCC)c1CSc1nc2ccc(OC)cc2[nH]1`, the IC50 is 6.25 µM in test [1] and over 500 µM in test [2].

In the case of `CCCCCCCCCCCCCCCc1cccc(O)c1CSc1nc2cc(OC)ccc2[nH]1`, the figures for the half-inhibitory concentration (IC50) in test [1] and in test [2] were 1 µM and 384 µM, respectively. For the same compound, the Ratio in test [3] was 384.

`CCCCCCCCCCCCCCCc1cccc(OC)c1CSc1nc2cc(OC(F)F)ccc2[nH]1` yielded an IC50 in test [1] of over 10 µM.

On to `CCCCCCCCCCCCCCCc1cccc(OC)c1CSc1nc2cc(C)ccc2[nH]1`, for which the IC50 in test [1] was 2.63 µM; in test [2], over 500 µM. The Ratio in test [3] is over 190.

`CCCCCCCCCCCCCCCc1cccc(OCC)c1CSc1nc2ccccc2o1`: the IC50 in test [1] is over 10 µM.

On to `CCCCCCCCCCCCCCCc1cccc(OC)c1CSc1nc2ccccc2s1`, for which the IC50 in test [1] is 1.06 µM; in test [2], over 500 µM. In addition, in test [3], the Ratio was over 470.

Compound `CCCCCCCCCCCCCCCc1cccc(OCC)c1CSc1nc2ccccc2s1` returned an IC50 in test [1] of over 10 µM.

On to `CCCCCCCCCCCCCCCc1cccc(OC)c1CSc1nc2ccccc2[nH]1`, for which, in test [1], the IC50 is over 10 µM.

In turn, `CCCCCCCCCCCCCCCc1cccc(OCC)c1CSc1nc2ccc(OC(F)F)cc2[nH]1` registered an IC50 in test [1] of over 10 µM.

As for `CCCCCCCCCCCCCCCc1cccc(OC)c1CSc1nc2ccc([N+](=O)[O-])cc2[nH]1`, the IC50 is 2.27 µM in test [1] and over 500 µM in test [2].

Take `CCCCCCCCCCCCCCCc1cccc(OC)c1CSc1nc2cc([N+](=O)[O-])ccc2[nH]1`: the Ratio in test [3] is over 220.

As to `CCCCCCCCCCCCCCCc1cccc(OCC)c1CSc1nc2ccc([N+](=O)[O-])cc2[nH]1`, the figures for the IC50 in test [1] and in test [2] were 3.84 µM and over 500 µM, respectively.

Regarding `CCCCCCCCCCCCCCCc1cccc(OC)c1CSc1nc2ccccc2o1`, the results for the IC50 in test [1] and in test [2] were 2.77 µM and over 500 µM, respectively. For the same compound, the Ratio in test [3] was over 220.

With `CCCCCCCCCCCCCCCc1cccc(OCC)c1CSc1nc2ccccc2[nH]1`, the half-inhibitory concentration (IC50) is 1.47 µM in test [1] and over 500 µM in test [2]. Moreover, the Ratio in test [3] is over 340.

`CCCCCCCCCCCCCCCc1cccc(OC)c1CSc1nc2cc(OC)ccc2[nH]1`: the IC50 in test [1] was over 10 µM.

Take `CCCCCCCCCCCCCCCc1cccc(OCC)c1CSc1nc2cc(OC)ccc2[nH]1`: the Ratio in test [3] is over 80.

As to `CCCCCCCCCCCCCCCc1cccc(OCC)c1CSc1nc2ccc(C)cc2[nH]1`, the IC50 in test [1] was over 10 µM.

Regarding `CCCCCCCCCCCCCCCc1cccc(OCC)c1CSc1nc2cc([N+](=O)[O-])ccc2[nH]1`, the Ratio in test [3] is over 130.
